# Reference: ChEMBL document CHEMBL2384910, “Lead optimization of 5-amino-6-(2,2-dimethyl-5-oxo-4-phenylpiperazin-1-yl)-4-hydroxyhexanamides to reduce a cardiac safety issue: discovery of DS-8108b, an orally active renin inhibitor” (Bioorg Med Chem, 2013)
# Numbering of substitutions follows the chain as printed.
# Tests used:
# [1] = target: T1, Renin (Macaca fascicularis, UniProt Q6DLS0); assay: Inhibition of renin in cynomolgus monkey plasma after 1 hr by RIA
# T1 sequence (Q6DLS0 whole entry): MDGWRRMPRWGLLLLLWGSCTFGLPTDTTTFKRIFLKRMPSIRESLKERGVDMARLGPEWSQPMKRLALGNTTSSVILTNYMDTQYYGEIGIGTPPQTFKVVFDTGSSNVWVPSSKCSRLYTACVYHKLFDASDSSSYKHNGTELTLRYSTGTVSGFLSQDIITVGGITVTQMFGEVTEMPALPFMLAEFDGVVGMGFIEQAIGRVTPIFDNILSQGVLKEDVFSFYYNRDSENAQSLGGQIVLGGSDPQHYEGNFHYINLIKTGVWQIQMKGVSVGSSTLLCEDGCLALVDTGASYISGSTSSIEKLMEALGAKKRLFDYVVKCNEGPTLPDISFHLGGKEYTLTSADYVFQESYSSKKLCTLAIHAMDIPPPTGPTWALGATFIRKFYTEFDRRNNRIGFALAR
# How it was run: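 Pooled mixed-gender EDTA cynomolgus monkey plasma with pH adjusting solution and Inhibitor A, compound in 1% DMSO final, incubated 1 h at 37 °C. Angiotensin I by competitive RIA; uninhibited and 4 °C controls define % inhibition; IC50 from four-parameter fit; ratio is compound IC50 over aliskiren IC50 in same plasma batch; ≥2 replicates.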
# [2] = AUC (0 to 24 hrs) in cynomolgus monkey at 3 mg/kg, po by HPLC-MS/MS analysis; type: ADME, organism-based, Macaca fascicularis; design: time < 24 hr, dose 3 mg/kg, route oral; settings: plasma
# How it was run: (§1)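 Blood sampled over 24 h, at least 7 time points; plasma levels by HPLC-MS/MS; parameters from non-compartmental analysis of concentration-time curves.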
# [3] = Cmax in cynomolgus monkey at 3 mg/kg, po by HPLC-MS/MS analysis; type: ADME, organism-based, Macaca fascicularis; design: dose 3 mg/kg, route oral; settings: in vivo; how it was run: as §1
# [4] = target: T2, Renin (Homo sapiens, UniProt P00797); assay: Inhibition of human recombinant renin using Arg-Glu(EDANS)-Ile-His-Pro-Phe-His-Leu-Val-Ile-His-Thr-Lys (DABCYL)-Arg as substrate incubated for 10 mins prior to substrate addition measured after 90 mins by fluorescence assay
# T2 sequence (P00797 whole entry): T1 sequence (Q6DLS0 whole entry) with A68T, L214I, A235S
# How it was run: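 Trypsin-activated recombinant human renin in 50 mM Tris-HCl pH 7.9, 100 mM NaCl, preincubated with compound 10 min at room temperature; FRET substrate Arg-Glu(EDANS)…Lys(DABCYL)-Arg added, 90 min at 37 °C.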
# [5] = target: T3, Renin (Macaca fascicularis) (UniProt Q6DLS0); assay: Ratio of compound IC50 to aliskiren IC50 for renin in cynomolgus monkey plasma
# T3 sequence (whole entry): T1 sequence (Q6DLS0 whole entry)
# [6] = test system: Heart; assay: Cardiotoxicity in anesthetized New Zealand White rabbit heart assessed as prolongation of QTc interval at 10 uM after 20 mins relative to baseline; type: toxicity, tissue-based, Oryctolagus cuniculus
# How it was run: (§2)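 Isolated Langendorff-perfused hearts from female NZW rabbits anesthetized with thiopental 30 mg/kg iv; heart excised into chilled Krebs-Henseleit solution. After parameters stabilized, compound perfused at 10, 30 and 100 µM for 20 min; ECG changes expressed as % change from baseline.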
# [7] = test system: Heart; assay: Cardiotoxicity in anesthetized New Zealand White rabbit heart assessed as prolongation of QRS width at 30 uM after 20 mins relative to baseline; type: toxicity, tissue-based, Oryctolagus cuniculus; how it was run: as §2
# [8] = test system: Heart; assay: Cardiotoxicity in anesthetized New Zealand White rabbit heart assessed as prolongation of QTc interval at 30 uM after 20 mins relative to baseline; type: toxicity, tissue-based, Oryctolagus cuniculus; how it was run: as §2
# [9] = test system: Heart; assay: Cardiotoxicity in anesthetized New Zealand White rabbit heart assessed as prolongation of […] at 10 uM after 20 mins relative to baseline; type: toxicity, tissue-based, Oryctolagus cuniculus; how it was run: as §2
# [10] = test system: Heart; assay: Cardiotoxicity in anesthetized New Zealand White rabbit heart assessed as prolongation of heart rate at 30 uM after 20 mins relative to baseline; type: toxicity, tissue-based, Oryctolagus cuniculus; how it was run: as §2
# [11] = test system: Heart; assay: Cardiotoxicity in anesthetized New Zealand White rabbit heart assessed as prolongation of QRS width at 10 uM after 20 mins relative to baseline; type: toxicity, tissue-based, Oryctolagus cuniculus; how it was run: as §2
# [12] = test system: Heart; assay: Cardiotoxicity in anesthetized New Zealand White rabbit heart assessed as prolongation of heart rate at 10 uM after 20 mins relative to baseline; type: toxicity, tissue-based, Oryctolagus cuniculus; how it was run: as §2
# [13] = test system: Heart; assay: Cardiotoxicity in anesthetized New Zealand White rabbit heart assessed as prolongation of […] at 30 uM after 20 mins relative to baseline; type: toxicity, tissue-based, Oryctolagus cuniculus; how it was run: as §2
# [14] = test system: Rattus norvegicus; assay: Cardiotoxicity in Sprague-Dawley rat electrophysiology model assessed as QRS complex abnormalities at 10 mg/kg, iv by ECG analysis; type: toxicity, organism-based; design: dose 10 mg/kg, route intravenous; settings: in vivo
# How it was run: (§3)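 Male Sprague-Dawley rats anesthetized with inactin 100 mg/kg ip; surface lead II ECG recorded continuously. Compounds given as iv bolus via right jugular vein catheter after stabilization; QRS complex abnormality scored as no, moderate or severe change; n = 2 at 10 mg/kg.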
# [15] = test system: Rattus norvegicus; assay: Cardiotoxicity in Sprague-Dawley rat electrophysiology model assessed as QRS complex abnormalities at 10 mg/kg, iv; type: toxicity, organism-based; design: dose 10 mg/kg, route intravenous; settings: in vivo; how it was run: as §3
# [16] = test system: Heart; assay: Cardiotoxicity in anesthetized New Zealand White rabbit heart assessed as ventricular tachycardia and ventricular fibrillation at 30 uM after 20 mins; type: toxicity, tissue-based, Oryctolagus cuniculus; how it was run: as §2
Compound,IC50 [1] [nM],IC50 [4] [nM],Ratio IC50 [5],Activity [14],further results
CC[C@H](C[C@H](O)[C@@H](N)CN1CC(=O)N(c2ccccc2Cl)CC1(C)C)C(=O)NC1C2CC3CC1CC(C(N)=O)(C3)C2.O=C(O)/C=C/C(=O)O (stereo partly specified),1.2,1.3,0.5,,AUC(0-t) at 24 h [2]: 90 ng·h/mL; Cmax [3]: 19 ng/mL
CC[C@H](C[C@H](O)[C@@H](N)CN1CC(=O)N(c2ccccc2Cl)CC1(C)C)C(=O)NCC(C)(C)CO.O=C(O)/C=C/C(=O)O,5.2,1.6,0.8,Non-toxic,Activity [6]: -2.1%; Activity [7]: 1.7%; Activity [8]: -5.4%; Activity [9]: -7.8%; Activity [10]: -4.3%; Activity [11]: 3.8%; Activity [12]: -3.5%; Activity [13]: 3.4%
CC[C@H](C[C@H](O)[C@@H](N)CN1CC(=O)N(c2ccccc2Cl)CC1(C)C)C(=O)NCC(CC)(CC)CO.O=C(O)/C=C/C(=O)O,3,1,0.8,Toxic,
CC(C)[C@H](C[C@H](O)[C@@H](N)CN1CC(=O)N(c2ccccc2Cl)CC1(C)C)C(=O)NC12CC3CC(CC(O)(C3)C1)C2.O=C(O)/C=C/C(=O)O,6.5,2,0.7,Toxic,
Cc1ccc(F)cc1N1CC(C)(C)N(C[C@H](N)[C@@H](O)C[C@H](C(=O)N[C@H]2C3CC4CC2C[C@](O)(C4)C3)C(C)C)CC1=O.O=C(O)/C=C/C(=O)O,10,1.7,0.9,Non-toxic,
CC[C@H](C[C@H](O)[C@@H](N)CN1CC(=O)N(c2ccccc2Cl)CC1(C)C)C(=O)Nc1ccc(OC)cc1.O=C(O)/C=C/C(=O)O,11,1.4,2.1,Toxic,
CC[C@H](C[C@H](O)[C@@H](N)CN1CC(=O)N(c2ccccc2Cl)CC1(C)C)C(=O)Nc1ccc(C)cc1.O=C(O)/C=C/C(=O)O,28,3.2,4.5,Toxic,
CC(C)[C@H](C[C@H](O)[C@@H](N)CN1CC(=O)N(c2ccccc2Cl)CC1(C)C)C(=O)Nc1ccccc1.O=C(O)/C=C/C(=O)O,9.2,1.4,1.3,Toxic,
CC(C)[C@H](C[C@H](O)[C@@H](N)CN1CC(=O)N(c2ccccc2Cl)CC1(C)C)C(=O)N[C@H]1CC[C@H](O)CC1.O=C(O)/C=C/C(=O)O,4.3,1.4,0.8,Non-toxic,AUC(0-t) at 24 h [2]: 75 ng·h/mL; Cmax [3]: 19 ng/mL
CCN(CC)CC(=O)Nc1c(C)cccc1C [LIDOCAINE],,,,,Activity [15]: Toxic
Cc1ccc(F)cc1N1CC(C)(C)N(C[C@H](N)[C@@H](O)C[C@@H](C)C(=O)NCC(C)(C)C)CC1=O.O=C(O)/C=C/C(=O)O,3.4,1.1,0.6,Toxic,
Cc1ccc(F)cc1N1CC(C)(C)N(C[C@H](N)[C@@H](O)C[C@H](C(=O)Nc2cccnc2)C(C)C)CC1=O.O=C(O)/C=C/C(=O)O,33,2.4,3.3,Toxic,
CC[C@H](C[C@H](O)[C@@H](N)CN1CC(=O)N(c2cc(F)ccc2C)CC1(C)C)C(=O)N[C@H]1C2CC3CC1C[C@](O)(C3)C2.O=C(O)/C=C/C(=O)O,4.6,1.6,0.9,Non-toxic,
COC(=O)C(C)(C)CNC(=O)[C@@H](C[C@H](O)[C@@H](N)CN1CC(=O)N(c2ccccc2Cl)CC1(C)C)C(C)C.O=C(O)/C=C/C(=O)O,23,1.8,1.6,Toxic,
CC(C)[C@H](C[C@H](O)[C@@H](N)CN1CC(=O)N(c2ccccc2Cl)CC1(C)C)C(=O)Nc1ccc(F)cn1.O=C(O)/C=C/C(=O)O,3.4,0.9,0.5,Toxic,Activity [6]: 13.5%; Activity [9]: 64.1%; Activity [11]: 74.7%; Activity [12]: -3.7%; Activity [16]: Toxic
CC[C@H](C[C@H](O)[C@@H](N)CN1CC(=O)N(c2ccccc2Cl)CC1(C)C)C(=O)Nc1ccc(F)cn1.O=C(O)/C=C/C(=O)O,2.1,1,0.6,Toxic,
CC(C)[C@H](C[C@H](O)[C@@H](N)CN1CC(=O)N(c2ccccc2Cl)CC1(C)C)C(=O)Nc1ccc(F)c(F)c1.O=C(O)/C=C/C(=O)O,21,1.9,4.5,Toxic,
CN1CC(=O)N(c2ccccc2Cl)CC1(C)C,,,,,Activity [15]: Non-toxic
CC[C@H](C[C@H](O)[C@@H](N)CN1CC(=O)N(c2ccccc2Cl)CC1(C)C)C(=O)Nc1ncccc1C.O=C(O)/C=C/C(=O)O,15,3.8,2.9,Toxic,
